In ChEMBL document CHEMBL1687928, “Discovery, optimization, and pharmacological characterization of novel heteroaroylphenylureas antagonists of C-C chemokine ligand 2 function” (J Med Chem, 2011):
Active and inactive are the calls of the source. The rule behind the calls is not given here.

How the values were obtained:
[1] = tested on: Mus musculus; experiment: Toxicity in ICR mouse at 100 mg/kg, po QD for 14 days; type: organism-based; design: dose 100 mg/kg, route oral; conditions: in vivo, 336 h
How it was run: (§1)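 Repeated-dose study in 6-week-old male ICR mice. Vehicle or 30, 100 or 300 mg/kg was given orally once daily for 14 days. Survival, behavior, body weight and liver enzymes (AST, ALT) were monitored.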

[2] = tested on: Mus musculus; experiment: Immunosuppressive activity in delayed-type hypersensitivity po dosed […] ICR mouse assessed as inhibition of sheep RBC-induced foot-pad swelling administered 1 hr prior and 2 hr after SRBC challenge measured on day 5 by Plethysmometer; type: functional, organism-based
[3] = tested on: Mus musculus; experiment: Toxicity in ICR mouse assessed as occurrence of hypoactivity at 500 mg/kg, po administered as single dose; type: organism-based; design: dose 500 mg/kg, route oral; conditions: in vivo
[4] = biological target: CYP2C9 (Homo sapiens, UniProt P11712); experiment: Inhibition of CYP2C9 at 100 uM; type: ADME
Chain of CYP2C9 (P11712 whole entry): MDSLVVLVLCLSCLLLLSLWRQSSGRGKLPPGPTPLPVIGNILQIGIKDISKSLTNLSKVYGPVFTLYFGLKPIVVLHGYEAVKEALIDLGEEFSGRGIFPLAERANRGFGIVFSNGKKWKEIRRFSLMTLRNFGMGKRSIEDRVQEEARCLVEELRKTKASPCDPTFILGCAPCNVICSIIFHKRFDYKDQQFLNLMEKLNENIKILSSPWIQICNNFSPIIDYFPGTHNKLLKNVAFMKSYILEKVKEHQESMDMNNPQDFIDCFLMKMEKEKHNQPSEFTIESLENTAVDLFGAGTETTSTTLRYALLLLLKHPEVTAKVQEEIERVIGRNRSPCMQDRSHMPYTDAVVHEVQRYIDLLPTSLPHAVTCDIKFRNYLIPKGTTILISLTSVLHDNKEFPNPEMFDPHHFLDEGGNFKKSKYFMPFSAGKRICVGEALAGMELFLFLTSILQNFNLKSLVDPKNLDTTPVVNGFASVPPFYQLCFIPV

[5] = species: Mus musculus; experiment: Antiinflammatory activity in Freund's adjuvant-induced C57BL/6 mouse assessed as decrease in inflammatory cell infiltrates in spinal cord; type: functional, organism-based
How it was run: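 C57BL/6 mice were immunized s.c. with a MOG33-55 peptide emulsion and given pertussis vaccine (350 ng i.v.) right away and again 48 h later. From day 0, compound in 3% aqueous Tween 80 (4 mg/mL) or water was dosed orally b.i.d. Tissue cellular infiltrate was scored 0–5, from few small perivascular/meningeal infiltrates up to very large extensive infiltrate.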

[6] = Tmax in rat at 30 mg/kg, po; type: ADME, organism-based; design: dose 30 mg/kg, route oral; conditions: in vivo
How it was run: (§2)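 Rats, not fasted, received a single intravenous or oral dose.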

[7] = biological target: CYP3A4 (Homo sapiens, UniProt P08684); experiment: Inhibition of CYP3A4 at 100 uM; type: ADME
Chain of CYP3A4 (P08684 whole entry): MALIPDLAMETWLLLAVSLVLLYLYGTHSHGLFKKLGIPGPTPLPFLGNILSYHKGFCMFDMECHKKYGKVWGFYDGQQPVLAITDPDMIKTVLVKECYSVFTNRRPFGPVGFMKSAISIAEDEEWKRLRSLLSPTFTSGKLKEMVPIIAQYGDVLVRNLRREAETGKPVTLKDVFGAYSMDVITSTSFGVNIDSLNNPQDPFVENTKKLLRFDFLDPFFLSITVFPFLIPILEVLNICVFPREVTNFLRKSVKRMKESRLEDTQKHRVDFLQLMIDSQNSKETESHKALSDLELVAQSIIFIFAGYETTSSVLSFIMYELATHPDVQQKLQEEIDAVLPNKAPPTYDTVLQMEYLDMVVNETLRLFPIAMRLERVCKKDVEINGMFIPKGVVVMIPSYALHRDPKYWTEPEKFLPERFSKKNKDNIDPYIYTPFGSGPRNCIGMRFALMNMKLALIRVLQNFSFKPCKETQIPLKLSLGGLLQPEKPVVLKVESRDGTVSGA

[8] = Volume of distribution at steady state in rat at 5 mg/kg, iv; type: ADME, organism-based; design: dose 5 mg/kg, route intravenous; conditions: in vivo, read-out: Vdss; how it was run: as §2
[9] = tested on: Rattus norvegicus; experiment: Antiinflammatory activity in complete Freund's adjuvant-induced Lewis rat arthritis model assessed as inhibition of paw edema at 30 mg/kg, po BID; type: functional, organism-based; design: dose 30 mg/kg
How it was run: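 Female Lewis SPF rats, 6 weeks old (n = 8/group), received an intradermal right hind footpad injection of 100 μL PBS-emulsified Freund's complete adjuvant (10 mg/mL M. butyricum). From day 10, compound in 5% gum arabic or vehicle was gavaged b.i.d. for a further 18 days; methotrexate 3×/week was the positive control. Left hind-limb volume was read by plethysmometer on days 0, 8, 15, 21 and 28, as % increase over day 0.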

[10] = AUC (0 to 24 hrs) in rat at 5 mg/kg, iv; type: ADME, organism-based; design: time < 24 hr, dose 5 mg/kg, route intravenous; conditions: plasma
[11] = Cmax in rat at 5 mg/kg, po; type: ADME, organism-based; design: dose 5 mg/kg, route oral; conditions: in vivo
[12] = tested on: Mus musculus; experiment: Toxicity in ICR mouse assessed as increase in feeding behavior at 1000 mg/kg, po administered as single dose; type: organism-based; design: dose 1000 mg/kg, route oral; conditions: in vivo
[13] = tested on: Mus musculus; experiment: Toxicity in ICR mouse assessed as increase in AST level at 300 mg/kg, po QD for 14 days; type: organism-based; design: dose 300 mg/kg, route oral; conditions: in vivo, 336 h; how it was run: as §1
[14] = biological target: CYP2C19 (Homo sapiens, UniProt P33261); experiment: Inhibition of CYP2C19 at 100 uM; type: ADME
Chain of CYP2C19 (P33261 whole entry): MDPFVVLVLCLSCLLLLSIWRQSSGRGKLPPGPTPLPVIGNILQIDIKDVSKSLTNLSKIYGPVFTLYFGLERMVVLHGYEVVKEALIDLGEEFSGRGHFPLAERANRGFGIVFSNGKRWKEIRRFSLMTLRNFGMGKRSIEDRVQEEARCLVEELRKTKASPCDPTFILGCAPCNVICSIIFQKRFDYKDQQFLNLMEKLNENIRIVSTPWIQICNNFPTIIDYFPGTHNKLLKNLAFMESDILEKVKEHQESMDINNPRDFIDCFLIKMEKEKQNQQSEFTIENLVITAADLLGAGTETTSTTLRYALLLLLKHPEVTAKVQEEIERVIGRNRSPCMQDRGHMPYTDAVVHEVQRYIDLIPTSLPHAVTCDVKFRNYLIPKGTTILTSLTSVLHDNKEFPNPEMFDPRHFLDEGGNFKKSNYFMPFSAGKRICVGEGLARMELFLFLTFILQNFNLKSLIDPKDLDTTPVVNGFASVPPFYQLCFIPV

[15] = biological target: T1, CYP1A2 (Homo sapiens, UniProt P05177); experiment: Inhibition of CYP1A2 at 1 uM; type: ADME
T1 sequence (P05177 whole entry): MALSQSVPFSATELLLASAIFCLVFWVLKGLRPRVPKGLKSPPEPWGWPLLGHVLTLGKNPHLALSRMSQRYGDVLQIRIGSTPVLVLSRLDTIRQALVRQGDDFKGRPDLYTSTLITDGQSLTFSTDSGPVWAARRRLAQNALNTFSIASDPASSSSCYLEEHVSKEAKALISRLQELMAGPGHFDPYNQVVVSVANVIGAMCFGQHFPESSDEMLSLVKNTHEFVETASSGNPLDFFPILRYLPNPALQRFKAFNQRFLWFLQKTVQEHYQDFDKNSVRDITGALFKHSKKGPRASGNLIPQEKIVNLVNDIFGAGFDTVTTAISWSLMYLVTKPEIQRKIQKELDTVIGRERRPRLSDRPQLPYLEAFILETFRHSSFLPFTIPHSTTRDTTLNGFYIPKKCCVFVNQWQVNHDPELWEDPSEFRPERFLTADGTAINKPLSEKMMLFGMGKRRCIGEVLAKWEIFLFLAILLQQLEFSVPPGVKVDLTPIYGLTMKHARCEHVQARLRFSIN

[16] = tested on: Rattus norvegicus; experiment: Drug uptake in collagen-induced Lewis rat tarasal joints at 2 to 30 mg/kg, po measured 5 hrs after last dosing; type: functional, organism-based
How it was run: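 In the rat collagen-induced arthritis study (oral b.i.d. dosing for 28 days), compound concentration was measured in plasma, tarsal homogenates and thigh-bone marrow. Samples were taken 5 h after the last dose on day 28.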

[17] = Cmax in rat at 30 mg/kg, po; type: ADME, organism-based; design: dose 30 mg/kg, route oral; conditions: in vivo
[18] = tested on: Mus musculus; experiment: Toxicity in ICR mouse assessed as vacuolar degeneration in liver at 300 mg/kg, po QD for 14 days; type: organism-based; design: dose 300 mg/kg, route oral; conditions: in vivo, 336 h
[19] = tested on: Mus musculus; experiment: Toxicity in ICR mouse assessed as CNS excitation at 1000 mg/kg, po administered as single dose; type: organism-based; design: dose 1000 mg/kg, route oral; conditions: in vivo
[20] = Clearance in rat at 5 mg/kg, iv; type: ADME, organism-based; design: dose 5 mg/kg, route intravenous; conditions: in vivo
[21] = biological target: T1, CYP1A2; experiment: Inhibition of CYP1A2 at 100 uM; type: ADME
[22] = biological target: CYP2D6 (Homo sapiens, UniProt P10635); experiment: Inhibition of CYP2D6 at 1 uM; type: ADME
Chain of CYP2D6 (P10635 whole entry): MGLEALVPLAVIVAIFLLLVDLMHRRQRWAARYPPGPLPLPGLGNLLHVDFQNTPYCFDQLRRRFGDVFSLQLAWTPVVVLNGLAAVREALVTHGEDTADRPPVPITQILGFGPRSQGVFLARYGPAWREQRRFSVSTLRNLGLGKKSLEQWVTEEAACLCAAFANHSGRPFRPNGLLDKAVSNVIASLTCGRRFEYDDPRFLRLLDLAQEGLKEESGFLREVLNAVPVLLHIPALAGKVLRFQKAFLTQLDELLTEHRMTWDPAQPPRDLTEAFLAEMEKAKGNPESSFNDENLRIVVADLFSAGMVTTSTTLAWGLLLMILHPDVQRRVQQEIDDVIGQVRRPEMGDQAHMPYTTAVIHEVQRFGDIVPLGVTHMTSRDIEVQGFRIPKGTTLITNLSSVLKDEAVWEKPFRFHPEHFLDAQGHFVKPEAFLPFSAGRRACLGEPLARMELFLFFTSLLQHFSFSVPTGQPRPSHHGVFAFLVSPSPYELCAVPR

[23] = Cmax in rat at 100 mg/kg, po; type: ADME, organism-based; design: dose 100 mg/kg, route oral; conditions: in vivo

Structure (SMILES): Cc1nn(C)c2nc(N(C)CCN(C)C)c(C(=O)NC(=O)Nc3cccc(OC(C)C)c3)cc12.Cl
- Activity [1]: Non-toxic
- Activity [2]: Active
- Activity [3]: Toxic
- inhibition at 100 µM [4]: 36%
- Activity [5]: Active
- Tmax [6]: 3 h
- inhibition at 100 µM [7]: 49%
- Vd [8]: 9.9 L/kg
- Activity [9]: Active
- AUC(0-t) at 24 h [10]: 2690 ng·h/mL
- Cmax [11]: 129 ng/mL
- Activity [12]: Toxic
- Activity [13]: Toxic
- inhibition at 100 µM [14]: 34%
- inhibition at 1 µM [15]: -12%
- Drug uptake [16]: Active
- Cmax [17]: 383 ng/mL
- Activity [18]: Toxic
- Activity [19]: Toxic
- clearance [20]: 31.7 mL/min/kg
- inhibition at 100 µM [21]: -2%
- inhibition at 1 µM [22]: -5%
- Cmax [23]: 927 ng/mL
